Measurements reported in ChEMBL document CHEMBL4393661, “PRODRUGS FOR NITROREDUCTASE BASED CANCER THERAPY- 2: Novel amide/Ntr combinations targeting PC3 cancer cells” (Eur J Med Chem, 2019).
pIC50: −log10 of the molar value.

Assays:
[1] = Cytotoxicity against human HUVEC cells assessed as cell viability at 9 to 150 uM measured after 48 hrs by MTT assay relative to control; assay type: cell-based; conditions: read-out: Activity
Procedure, shortened: (§1)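 Hep3B and HUVEC cells were grown in high-glucose medium with 10% heat-inactivated FBS and 2 mM glutamine at 37 °C in 5% CO2. Cells were seeded at 5x10^4 per well and left 24 h to attach. They were then exposed for 48 h to 150, 75, 39, 19 and 9 µM, with 1% DMSO as vehicle control. Viability was read by MTT at 550 nm as (OD sample/OD control)×100.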

[2] = target: T1, Staphylococcus saprophyticus nitroreductase (Staphylococcus saprophyticus subsp. saprophyticus (strain ATCC 15305 / DSM20229 / NCIMB 8711 / NCTC 7292 / S-41), UniProt Q4A0P1); assay: Substrate activity at Staphylococcus saprophyticus nitroreductase expressed in Escherichia coli assessed as half life in the presence of NADPH at 111 uM by HPLC analysis (0 to 5 mins at 20% ACN, 25 to 35 min at 80% ACN, 40 to 45 min at 20% ACN); assay type: ADME
T1 sequence (Q4A0P1 whole entry): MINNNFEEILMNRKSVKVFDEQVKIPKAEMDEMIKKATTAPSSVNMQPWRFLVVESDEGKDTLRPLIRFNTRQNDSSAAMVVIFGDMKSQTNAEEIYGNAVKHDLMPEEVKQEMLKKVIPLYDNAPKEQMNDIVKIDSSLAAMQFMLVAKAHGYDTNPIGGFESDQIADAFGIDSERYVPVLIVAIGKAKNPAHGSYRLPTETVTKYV

Hep 3B2 = assay: Cytotoxicity against human Hep3B cells assessed as reduction in cell viability measured after 48 hrs by MTT assay; assay type: cell-based; procedure, shortened: as §1
Putative nitroreductase [3] = target: T2, Putative nitroreductase (Staphylococcus saprophyticus subsp. saprophyticus (strain ATCC 15305 / DSM20229 / NCIMB 8711 / NCTC 7292 / S-41), UniProt Q4A0P1); assay: Substrate activity at Staphylococcus saprophyticus nitroreductase expressed in Escherichia coli assessed as retention time in the presence of NADPH at 111 uM by HPLC analysis (0 to 5 mins at 20% ACN, 25 to 35 min at 80% ACN, 40 to 45 min at 20% ACN); assay type: ADME
T2 sequence (Q4A0P1 whole entry): T1 sequence (Q4A0P1 whole entry)

[4] = Cytotoxicity against human Hep3B cells assessed as cell viability at 9 to 150 uM measured after 48 hrs by MTT assay relative to control; assay type: cell-based, Hep 3B2; conditions: read-out: Activity; procedure, shortened: as §1
[5] = Cytotoxicity against human PC3 cells assessed as cell viability at 9 to 150 uM measured after 48 hrs by MTT assay relative to control; assay type: cell-based, PC-3; conditions: read-out: Activity
Procedure, shortened: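 They were treated for 48 h at 9, 18, 39, 78 and 150 µM, with 1% DMSO as vehicle control. Viability was read by MTT at 550 nm.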

Putative nitroreductase [6] = target: T2, Putative nitroreductase; assay: Substrate activity at Staphylococcus saprophyticus nitroreductase expressed in Escherichia coli assessed as retention time […] at 111 uM by HPLC analysis (0 to 5 mins at 20 % ACN, 15 to 22 min at 80% ACN, 27-32 AT 20% ACN); assay type: ADME
[7] = target: T1, Staphylococcus saprophyticus nitroreductase; assay: Substrate activity at Staphylococcus saprophyticus nitroreductase expressed in Escherichia coli assessed as half life […] at 100 uM by HPLC analysis (0 to 5 mins at 20% ACN, 25 to 35 min at 80% ACN, 40 to 45 min at 20% ACN); assay type: ADME
[8] = Solubility of the compound in 15% DMSO; assay type: physicochemical
Putative nitroreductase [9] = target: T2, Putative nitroreductase; assay: Substrate activity at Staphylococcus saprophyticus nitroreductase expressed in Escherichia coli assessed as retention time in the presence of NADPH at 100 uM by HPLC analysis (0 to 5 mins at 20% ACN, 25 to 35 min at 80% ACN, 40 to 45 min at 20% ACN); assay type: ADME
[10] = target: T1, Staphylococcus saprophyticus nitroreductase; assay: Substrate activity at Staphylococcus saprophyticus nitroreductase expressed in Escherichia coli assessed as half life […] at 100 uM by HPLC analysis (0 to 5 mins at 20 % ACN, 15 to 22 min at 80% ACN, 27-32 AT 20% ACN); assay type: ADME
PC-3 [11] = assay: Cytotoxicity against human PC3 cells assessed as reduction in cell viability measured after 48 hrs in presence of Staphylococcus saprophyticus nitroreductase and NADH by SRB assay; assay type: cell-based; conditions: PC-3, 48 h
Procedure, shortened: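 Prodrug at 180, 18 or 1.8 nM was premixed with Ssap-NtrB (31 µg/mL final) and NADH (600 µM final; 900 µM for CB1954) in 25 mM Tris-HCl pH 7.5, then added for 48 h under aerobic conditions. Cells were fixed with 12.5% TCA, stained with SRB and read at 492 nm, in triplicate.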

Putative nitroreductase [12] = target: T2, Putative nitroreductase; assay: Substrate activity at Staphylococcus saprophyticus nitroreductase expressed in Escherichia coli assessed as retention time […] at 100 uM by HPLC analysis (0 to 5 mins at 20 % ACN, 15 to 22 min at 80% ACN, 27-32 AT 20% ACN); assay type: ADME
PC-3 [13] = assay: Cytotoxicity in human PC3 cells assessed as reduction in cell viability at 180 nM measured after 48 hrs by SRB assay; assay type: cell-based; conditions: pc-3, 48 h, 0.18 µM
Procedure, shortened: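 They were exposed for 48 h to prodrug alone at 180 nM final, without enzyme or NADH, with 25 mM Tris-HCl as vehicle control. Cells were fixed with 12.5% TCA for 1 h at 4 °C, stained with 0.4% SRB and read at 492 nm as % cell survival, in triplicate.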

CCCCN(CCCC)c1c([N+](=O)[O-])cc(C(=O)Nc2ccc([N+](=O)[O-])cc2)cc1[N+](=O)[O-]
viability at 48 h, up to 150 µM [1]: < 50%
half-life [2]: < 1.56 h
pIC50 (Hep 3B2): 4.51
Retention_time (Putative nitroreductase [3]): 31.96 min
viability at 48 h, up to 150 µM [4]: < 50%
viability at 48 h, up to 150 µM [5]: < 50%
Retention_time (Putative nitroreductase [6]): 26.5 min

O=C(NCCNC(=O)c1ccc([N+](=O)[O-])cc1)c1ccc([N+](=O)[O-])cc1
half-life at 100 µM [7]: < 2.54 h
solubility [8]: Soluble
viability at 48 h, up to 150 µM [1]: > 80%
Retention_time (Putative nitroreductase [9]): 17.86 min
half-life [10]: < 1.2 h
pIC50 (PC-3 [11]): 7.51
Retention_time (Putative nitroreductase [12]): 18.65 min
viability at 48 h, up to 150 µM [4]: 51 to 80%
viability at 48 h, up to 150 µM [5]: > 80%
Activity (PC-3 [13]): Non-Toxic

O=C(NC1CCCC(NC(=O)c2ccc([N+](=O)[O-])cc2)C1)c1ccc([N+](=O)[O-])cc1 (stereo unspecified)
half-life at 100 µM [7]: < 0.26 h
solubility [8]: Soluble
viability at 48 h, up to 150 µM [1]: > 80%
Retention time (Putative nitroreductase [9]): 19.4 to 20.1 min
half-life [10]: < 2 h
pIC50 (PC-3 [11]): 7.52
Retention time (Putative nitroreductase [12]): 19.4 to 20.6 min
viability at 48 h, up to 150 µM [4]: > 80%
viability at 48 h, up to 150 µM [5]: 51 to 80%
Activity (PC-3 [13]): Non-Toxic

CC(=O)Nc1cc([N+](=O)[O-])ccc1Br
viability at 48 h, up to 150 µM [1]: > 80%
half-life [10]: < 0.2 h
pIC50 (PC-3 [11]): 4.99
Retention_time (Putative nitroreductase [12]): 13.88 min
viability at 48 h, up to 150 µM [4]: > 80%
viability at 48 h, up to 150 µM [5]: > 80%
Activity (PC-3 [13]): Non-Toxic

CN(C)c1c([N+](=O)[O-])cc(C(=O)Nc2ccc(Cl)cc2)cc1[N+](=O)[O-]
viability at 48 h, up to 150 µM [1]: 51 to 80%
half-life [2]: < 3.15 h
pIC50 (Hep 3B2): 3.92
Retention_time (Putative nitroreductase [3]): 25.86 min
viability at 48 h, up to 150 µM [4]: < 50%
viability at 48 h, up to 150 µM [5]: < 50%
Retention_time (Putative nitroreductase [6]): 19.22 min

O=C(NCCCCNC(=O)c1ccc([N+](=O)[O-])cc1)c1ccc([N+](=O)[O-])cc1
solubility [8]: Soluble
viability at 48 h, up to 150 µM [1]: > 80%
pIC50 (PC-3 [11]): 7.43
Retention_time (Putative nitroreductase [12]): 19.02 min
viability at 48 h, up to 150 µM [4]: > 80%
viability at 48 h, up to 150 µM [5]: > 80%
Activity (PC-3 [13]): Non-Toxic

CCCCN(CCCC)c1c([N+](=O)[O-])cc(C(=O)Nc2ccc(Cl)cc2)cc1[N+](=O)[O-]
viability at 48 h, up to 150 µM [1]: < 50%
half-life [2]: < 2.4 h
pIC50 (Hep 3B2): 4.93
Retention_time (Putative nitroreductase [3]): 34.2 min
viability at 48 h, up to 150 µM [4]: < 50%
viability at 48 h, up to 150 µM [5]: < 50%
Retention_time (Putative nitroreductase [6]): 20.12 min

O=C(NC1CCCCC1NC(=O)c1ccc([N+](=O)[O-])cc1)c1ccc([N+](=O)[O-])cc1 (stereo unspecified)
half-life at 100 µM [7]: < 1.8 h
solubility [8]: Soluble
viability at 48 h, up to 150 µM [1]: > 80%
Retention_time (Putative nitroreductase [9]): 20.85 min
half-life [10]: < 0.52 h
pIC50 (PC-3 [11]): 7.81
Retention_time (Putative nitroreductase [12]): 20.91 min
viability at 48 h, up to 150 µM [4]: > 80%
viability at 48 h, up to 150 µM [5]: > 80%
Activity (PC-3 [13]): Non-Toxic

NC(=O)c1cc(N2CC2)c([N+](=O)[O-])cc1[N+](=O)[O-] [TRETAZICAR]
Activity (PC-3 [13]): Non-Toxic
